# Calls of active or inactive are those of the source. The rule behind the calls is not given here.
# Key:
# Type in all cases: cell-based
# [1] = biological target: T1, Mineralocorticoid receptor (Homo sapiens) (UniProt P08235); assay: Modulation of mineralocorticoid receptor in human SKGT4 cells assessed as receptor translocation from cytoplasm to nucleus at 50 uM after 4 hrs by Hoechst staining
# T1 sequence (whole entry): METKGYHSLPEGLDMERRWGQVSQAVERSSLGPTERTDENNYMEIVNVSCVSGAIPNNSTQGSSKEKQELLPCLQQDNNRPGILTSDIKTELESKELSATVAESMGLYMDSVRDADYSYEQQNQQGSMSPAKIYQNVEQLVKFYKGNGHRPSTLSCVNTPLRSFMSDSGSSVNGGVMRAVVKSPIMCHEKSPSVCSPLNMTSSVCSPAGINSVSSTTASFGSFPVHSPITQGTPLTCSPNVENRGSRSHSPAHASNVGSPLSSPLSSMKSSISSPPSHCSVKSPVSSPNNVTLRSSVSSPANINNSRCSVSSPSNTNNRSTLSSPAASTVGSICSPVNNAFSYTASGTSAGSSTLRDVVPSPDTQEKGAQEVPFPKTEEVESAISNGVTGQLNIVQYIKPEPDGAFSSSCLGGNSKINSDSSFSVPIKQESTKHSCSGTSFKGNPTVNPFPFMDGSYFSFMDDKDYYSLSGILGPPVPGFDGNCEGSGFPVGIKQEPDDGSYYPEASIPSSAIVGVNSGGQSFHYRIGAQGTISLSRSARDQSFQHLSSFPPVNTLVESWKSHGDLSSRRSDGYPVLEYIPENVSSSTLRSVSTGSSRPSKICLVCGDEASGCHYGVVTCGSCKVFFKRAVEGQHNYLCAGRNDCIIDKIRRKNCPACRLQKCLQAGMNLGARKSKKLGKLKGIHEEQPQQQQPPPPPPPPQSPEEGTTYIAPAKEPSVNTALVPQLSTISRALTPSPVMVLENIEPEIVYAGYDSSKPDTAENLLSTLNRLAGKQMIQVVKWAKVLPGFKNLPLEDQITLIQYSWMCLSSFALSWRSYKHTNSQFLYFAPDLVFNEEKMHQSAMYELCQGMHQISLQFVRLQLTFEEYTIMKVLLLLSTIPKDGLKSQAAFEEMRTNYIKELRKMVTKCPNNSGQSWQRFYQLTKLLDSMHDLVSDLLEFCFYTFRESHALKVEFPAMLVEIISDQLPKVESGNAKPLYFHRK
# [2] = biological target: T2, Glucocorticoid receptor (Homo sapiens) (UniProt P04150); assay: Modulation of glucocorticoid receptor in human SKGT4 cells assessed as receptor translocation from cytoplasm to nucleus at 100 uM after 240 mins by Hoechst staining relative to Dexamethasone
# T2 sequence (whole entry): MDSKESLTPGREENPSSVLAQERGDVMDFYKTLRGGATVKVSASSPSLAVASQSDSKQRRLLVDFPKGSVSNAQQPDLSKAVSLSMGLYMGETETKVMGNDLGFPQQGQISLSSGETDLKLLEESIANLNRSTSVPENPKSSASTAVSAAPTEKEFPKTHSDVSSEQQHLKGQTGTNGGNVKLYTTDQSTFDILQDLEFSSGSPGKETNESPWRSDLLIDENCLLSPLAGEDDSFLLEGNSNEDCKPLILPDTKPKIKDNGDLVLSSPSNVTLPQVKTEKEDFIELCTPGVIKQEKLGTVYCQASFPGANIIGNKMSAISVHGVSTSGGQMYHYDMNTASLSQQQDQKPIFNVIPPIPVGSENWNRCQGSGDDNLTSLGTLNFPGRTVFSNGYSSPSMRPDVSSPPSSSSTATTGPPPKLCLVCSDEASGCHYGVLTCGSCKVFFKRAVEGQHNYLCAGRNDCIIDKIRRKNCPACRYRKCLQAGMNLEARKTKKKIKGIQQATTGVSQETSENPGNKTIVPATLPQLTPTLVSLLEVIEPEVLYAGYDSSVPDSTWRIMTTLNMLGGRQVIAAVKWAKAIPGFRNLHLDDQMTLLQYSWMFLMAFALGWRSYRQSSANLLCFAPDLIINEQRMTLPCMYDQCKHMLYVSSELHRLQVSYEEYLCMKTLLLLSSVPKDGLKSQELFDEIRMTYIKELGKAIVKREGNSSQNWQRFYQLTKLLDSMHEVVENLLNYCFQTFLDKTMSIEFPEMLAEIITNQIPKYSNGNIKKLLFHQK
# How it was run: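 Time course in serum-starved SKGT-4 cells: 100 μM compound for 15, 30, 60, 120 or 240 min in 1% DMSO medium. Fixed, GR immunostained, Hoechst nuclear stain, high-content imaging. Background-corrected nuclear/cytoplasmic GR ratio normalised to Dex 100 nM; mean of two experiments in triplicate, compared with 1% DMSO.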
# [3] = biological target: T3, Glucocorticoid receptor (Homo sapiens, UniProt P04150); assay: Modulation of glucocorticoid receptor in human SKGT4 cells assessed as receptor translocation from cytoplasm to nucleus after 4 hrs by Hoechst staining relative to Dexamethasone
# T3 sequence (P04150 whole entry): T2 sequence (whole entry)
SMILES,Activity [1],Activity [2],EC50 [3] [µM]
C[C@H](CCC(=O)O)[C@H]1CC[C@H]2[C@@H]3[C@@H](O)C[C@@H]4C[C@H](O)CC[C@]4(C)[C@H]3CC[C@]12C,inactive,–,–
C[C@H](CCC(=O)N1CCOCC1)[C@H]1CC[C@H]2[C@@H]3[C@@H](O)C[C@@H]4C[C@H](O)CC[C@]4(C)[C@H]3CC[C@]12C,–,Active,25.3
C[C@H](CCC(=O)NCCc1ccccc1)[C@H]1CC[C@H]2[C@@H]3[C@@H](O)C[C@@H]4C[C@H](O)CC[C@]4(C)[C@H]3CC[C@]12C,–,–,109
C[C@H](CCC(=O)N1CCN(Cc2ccccc2)CC1)[C@H]1CC[C@H]2[C@@H]3[C@@H](O)C[C@@H]4C[C@H](O)CC[C@]4(C)[C@H]3CC[C@]12C,–,Active,5.6
C[C@H](C#N)[C@H]1CC[C@H]2[C@@H]3[C@@H](O)C[C@@H]4C[C@H](O)CC[C@]4(C)[C@H]3CC[C@]12C,–,–,130
CC(NC(=O)CC[C@@H](C)[C@H]1CC[C@H]2[C@@H]3[C@@H](O)C[C@@H]4C[C@H](O)CC[C@]4(C)[C@H]3CC[C@]12C)c1ccccc1 (stereo not given in full),–,–,124
C[C@H](CCC(=O)NC1CC1)[C@H]1CC[C@H]2[C@@H]3[C@@H](O)C[C@@H]4C[C@H](O)CC[C@]4(C)[C@H]3CC[C@]12C,–,Active,7.3
C[C@H](CCC(=O)N1CCNCC1)[C@H]1CC[C@H]2[C@@H]3[C@@H](O)C[C@@H]4C[C@H](O)CC[C@]4(C)[C@H]3CC[C@]12C,–,–,50.8
C[C@H](CCC(=O)NCc1ccccc1)[C@H]1CC[C@H]2[C@@H]3[C@@H](O)C[C@@H]4C[C@H](O)CC[C@]4(C)[C@H]3CC[C@]12C,–,–,110
C[C@H](CC(=O)O)[C@H]1CC[C@H]2[C@@H]3[C@@H](O)C[C@@H]4C[C@H](O)CC[C@]4(C)[C@H]3CC[C@]12C [NORUCHOLIC ACID],–,–,105
C[C@H](C(=O)O)[C@H]1CC[C@H]2[C@@H]3[C@@H](O)C[C@@H]4C[C@H](O)CC[C@]4(C)[C@H]3CC[C@]12C,–,–,99.7
C[C@H](CCC#N)[C@H]1CC[C@H]2[C@@H]3[C@@H](O)C[C@@H]4C[C@H](O)CC[C@]4(C)[C@H]3CC[C@]12C,–,–,101
